Experimental findings from ChEMBL document CHEMBL3526046, “The role of aldehyde oxidase and xanthine oxidase in the biotransformation of a novel negative allosteric modulator of metabotropic glutamate receptor subtype 5” (Drug Metab Dispos, 2012) are described below.

One may read the clearance as the volume of plasma or blood freed of the substance per unit of time. Usually pIC50 stands for −log10 of the IC50, conventionally taken in molar units. In general, half-life refers to how long it takes for the measured level to halve.

Series [1] can be described thus: Intrinsic clearance in Sprague-Dawley rat hepatic S9 fraction at 1 uM in presence of NADPH. Type of series: ADME, tissue-based, Liver. Summed up: (§1)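 Substrate depletion at 1 µM in 0.1 M potassium phosphate pH 7.4, S9 2.5 mg/ml or cytosol 1 mg/ml, ± NADPH 1 mM, 37°C. Sampled at 0, 3, 7, 15, 25 and 45 min, quenched in cold MeCN with internal standard, analysed by LC-MS/MS in triplicate. CLint scaled using 120.7 mg S9 or 80.7 mg cytosol protein.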

The nature of series [2]: Drug metabolism in Sprague-Dawley rat hepatic S9 fraction assessed as 3-(2,4-dioxo-1,2,3,4-tetrahydropyrimidin-5-yloxy)-5-fluoro-N-(thiazol-2-yl)benzamide at 25 uM by LC-MS/MS analysis. Conditions: s9, 25 µM. Type of series: ADME, Liver.
Series [3] can be described thus: Drug metabolism in human cryopreserved hepatocytes assessed as 3-(2,4-dioxo-1,2,3,4-tetrahydropyrimidin-5-yloxy)-5-fluoro-N-(thiazol-2-yl)benzamide at 25 uM by LC-MS/MS analysis. Type of series: ADME, cell-based, Hepatocyte. Summed up: (§2)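 Pooled cryopreserved hepatocytes (2 × 10^6 cells/ml) in Krebs-Henseleit buffer, 25 µM substrate, 37°C for 4 h. Rat donors were 14 males, cynomolgus 4 males, human 20 mixed gender. Cells precipitated with 2 volumes MeCN, centrifuged at 4°C; supernatant dried under nitrogen, reconstituted in 15% aqueous MeCN for LC-MS.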

The nature of series [4]: Drug metabolism in Sprague-Dawley rat hepatic S9 fraction assessed as 3-fluoro-N-(4-methylthiazol-2-yl)-5-(6-oxo-1,6-dihydropyrimidin-5-yloxy)benzamide at 25 uM by LC-MS/MS analysis. Type of series: ADME, Liver. The conditions noted are these: s9, 25 µM.
The nature of series [5]: Intrinsic clearance in cynomolgus monkey cryopreserved hepatocytes at 1 uM. Type of series: ADME, cell-based, Macaca fascicularis, Hepatocyte. The procedure, abridged:
(§3)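 Hepatocyte depletion assay at 2 × 10^6 cells/ml, 37°C, ambient oxygen. Aliquots taken at 0, 15, 30, 60 and 120 min, quenched in ice-cold MeCN containing internal standard, analysed by LC-MS/MS in triplicate. Intrinsic clearance estimated by the substrate depletion method.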

Series [6] relates to Plasma. In words: Drug metabolism in Sprague-Dawley rat plasma assessed as hydroxylated pyrimidine metabolite formation at 56.6 mg/kg, ip single dose by LC-MS/MS analysis. Type of series: ADME, organism-based. Set-up: dose 56.6 mg/kg, route intraperitoneal. The conditions noted are these: in vivo. The procedure, abridged:
(§4)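 Male Sprague-Dawley rats given a single intraperitoneal dose of 56.6 mg/kg. Plasma extracted with 2 volumes acetonitrile and centrifuged; metabolites profiled by LC-MS/MS.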

Series [7] has as its system Plasma. Kind of series: Retention time in Sprague-Dawley rat plasma treated with 56.6 mg/kg, ip VU0409106 single dose. The conditions noted are these: in vivo. Type of series: ADME, organism-based. Also noted: dose 56.6 mg/kg, route intraperitoneal. Summed up:
as §4

The nature of series [8]: Plasma clearance in cynomolgus monkey at 1 mg/kg, iv administered as single dose. Type of series: ADME, organism-based, Macaca fascicularis. Also noted: dose 1 mg/kg, route intravenous. The procedure, abridged:
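Male cynomolgus monkeys (n = 2, about 3 kg) given 1 mg/kg i.v. via the saphenous vein in 10% ethanol/60% PEG400/30% isotonic saline. Femoral blood sampled from 0.033 to 24 h into chilled EDTA tubes; plasma kept at -80°C.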

The nature of series [9]: Intrinsic clearance in human hepatic S9 fraction at 1 uM in presence of NADPH. Type of series: ADME, tissue-based, Liver. The procedure, abridged: as §1
A short description of series [10]: Drug metabolism in human cryopreserved hepatocytes assessed as 3-fluoro-N-(4-methylthiazol-2-yl)-5-(6-oxo-1,6-dihydropyrimidin-5-yloxy)benzamide at 25 uM by LC-MS/MS analysis. Type of series: ADME, cell-based, Hepatocyte. The procedure, abridged: as §2
Series [11] in a line: Drug metabolism in cynomolgus monkey hepatic S9 fraction assessed as 3-(2,4-dioxo-1,2,3,4-tetrahydropyrimidin-5-yloxy)-5-fluoro-N-(thiazol-2-yl)benzamide at 1 uM by LC-MS/MS analysis. Type of series: ADME, Macaca fascicularis, Liver. Conditions: s9, 1 µM.
Series [12] is described as follows: Drug metabolism in human cryopreserved hepatocytes assessed as hydroxylated pyrimidine metabolite formation at 25 uM by LC-MS/MS analysis in presence of 1-ABT pan-450 inactivator. Type of series: ADME, cell-based, Hepatocyte. Summed up: as §2
Series [13] is described as follows: Intrinsic clearance in cynomolgus monkey hepatic S9 fraction at 1 uM in presence of NADPH. Type of series: ADME, tissue-based, Macaca fascicularis, Liver. Summed up: as §1
Series [14] can be described thus: Intrinsic clearance in Sprague-Dawley rat hepatic cytosol at 1 uM. Type of series: ADME, tissue-based, Liver. The procedure, abridged:
as §1

A short description of series [15]: Intrinsic clearance in Sprague-Dawley rat hepatic S9 fraction at 1 uM. Type of series: ADME, tissue-based, Liver. The procedure, abridged: as §1
A short description of series [16]: Inhibition of group 3 mGluR (unknown origin). Set-up: species or system Homo sapiens.
The nature of series [17]: Plasma clearance in Sprague-Dawley rat at 1 mg/kg, iv administered as single dose. Type of series: ADME, organism-based. Also noted: dose 1 mg/kg, route intravenous. The procedure, abridged: (§5)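 Cannulated male Sprague-Dawley rats dosed at 1 mg/kg through a jugular catheter in 10% ethanol/70% PEG400/20% saline. Carotid blood drawn at 0.033 to 24 h into chilled EDTA tubes; plasma stored at -80°C. Parameters derived by noncompartmental analysis.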

Series [18] in a line: Inhibition of group 1 mGluR (unknown origin). Set-up: species or system Homo sapiens.
The nature of series [19]: Intrinsic clearance in cynomolgus monkey hepatic S9 fraction at 1 uM. Type of series: ADME, tissue-based, Macaca fascicularis, Liver. The procedure, abridged:
as §1

The nature of series [20]: Drug metabolism in human hepatic S9 fraction assessed as 3-fluoro-N-(4-methylthiazol-2-yl)-5-(6-oxo-1,6-dihydropyrimidin-5-yloxy)benzamide at 1 uM by LC-MS/MS analysis. Type of series: ADME, Liver. Conditions: s9, 1 µM.
The nature of series [21]: Drug metabolism in human hepatic S9 fraction assessed as 3-(2,4-dioxo-1,2,3,4-tetrahydropyrimidin-5-yloxy)-5-fluoro-N-(thiazol-2-yl)benzamide at 1 uM by LC-MS/MS analysis. Type of series: ADME, Liver. Conditions: s9, 1 µM.
Series [22] in a line: Intrinsic clearance in Sprague-Dawley rat cryopreserved hepatocytes at 1 uM. Type of series: ADME, cell-based, Hepatocyte. Summed up:
as §3

The nature of series [23]: Effective half life in Sprague-Dawley rat at 1 mg/kg, iv administered as single dose. Type of series: ADME, organism-based. Set-up: dose 1 mg/kg, route intravenous. Conditions: in vivo. The procedure, abridged:
as §5

A short description of series [24]: Drug metabolism in Sprague-Dawley rat cryopreserved hepatocytes assessed as hydroxylated thiazole metabolite formation at 25 uM by LC-MS/MS analysis in presence of 1-ABT pan-450 inactivator. Type of series: ADME, cell-based, Hepatocyte. Summed up: as §2
Series [25] can be described thus: Inhibition of group 2 mGluR (unknown origin). Set-up: species or system Homo sapiens.
Series [26] in a line: Drug metabolism in human cryopreserved hepatocytes assessed as hydroxylated thiazole metabolite formation at 25 uM by LC-MS/MS analysis in presence of 1-ABT pan-450 inactivator. Type of series: ADME, cell-based, Hepatocyte. The procedure, abridged:
as §2

A short description of series [27]: Drug metabolism in cynomolgus monkey hepatic S9 fraction assessed as 3-fluoro-N-(4-methylthiazol-2-yl)-5-(6-oxo-1,6-dihydropyrimidin-5-yloxy)benzamide at 1 uM by LC-MS/MS analysis. Type of series: ADME, Macaca fascicularis, Liver. Conditions: s9, 1 µM.
A short description of series [28]: Intrinsic clearance in human cryopreserved hepatocytes at 1 uM. Type of series: ADME, cell-based, Hepatocyte. Summed up:
as §3

The nature of series [29]: Drug metabolism in Sprague-Dawley rat cryopreserved hepatocytes assessed as hydroxylated pyrimidine metabolite formation at 25 uM by LC-MS/MS analysis in presence of 1-ABT pan-450 inactivator. Type of series: ADME, cell-based, Hepatocyte. Summed up:
as §2

Series [30] can be described thus: Intrinsic clearance in human hepatic cytosol at 1 uM. Type of series: ADME, tissue-based, Liver. Summed up: as §1
The test system of series [31] is Plasma. In words: Drug metabolism in Sprague-Dawley rat plasma assessed as hydroxylated thiazole metabolite formation at 56.6 mg/kg, ip single dose by LC-MS/MS analysis. Type of series: ADME, organism-based. Set-up: dose 56.6 mg/kg, route intraperitoneal. Conditions: in vivo. The procedure, abridged:
as §4

Series [32] in a line: Volume of distribution at steady state in Sprague-Dawley rat at 1 mg/kg, iv administered as single dose. Also noted: dose 1 mg/kg, route intravenous. Type of series: ADME, organism-based. The conditions noted are these: in vivo, read-out: Vdss. Summed up: as §5
The nature of series [33]: Drug level in human hepatic S9 fraction treated with 25 uM VU0409106 by LC-MS/MS analysis in presence of 100 uM hydralazine aldehyde oxidase inhibitor. Type of series: ADME, tissue-based, Liver. The procedure, abridged: (§6)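 Hepatic S9 (5 mg/ml) in 0.1 M potassium phosphate pH 7.4 with 3 mM MgCl2 and 25 µM substrate, 37°C, 1 h under ambient oxygen; NADPH (2 mM) added in select runs. Reactions started by adding substrate. Protein precipitated with 2 volumes MeCN and the supernatant dried under nitrogen, reconstituted in 85:15 10 mM ammonium formate (pH 4.1)-MeCN, then analysed by LC-MS.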

Series [34] can be described thus: Drug level in Sprague-Dawley rat hepatic S9 fraction treated with 25 uM VU0409106 by LC-MS/MS analysis in presence of 100 uM allopurinol xanthine oxidase inhibitor. Type of series: ADME, tissue-based, Liver. Summed up:
as §6

The test system of series [35] is Plasma. Kind of series: Drug level in Sprague-Dawley rat plasma treated with 56.6 mg/kg, ip VU0409106 single dose by LC-MS/MS analysis. Type of series: ADME, organism-based. Set-up: dose 56.6 mg/kg, route intraperitoneal. Conditions: in vivo. The procedure, abridged: as §4
Series [36] can be described thus: Drug level in Sprague-Dawley rat hepatic S9 fraction treated with 25 uM VU0409106 by LC-UV-MS analysis. Type of series: ADME, tissue-based, Liver. Summed up: as §6
Series [37] has as its system Hepatocyte. Kind of series: Drug level in Sprague-Dawley rat cryopreserved hepatocytes treated with 25 uM VU0409106 by LC-UV-MS analysis. Type of series: ADME, cell-based.
Series [38] in a line: Drug level in beagle dog hepatic S9 fraction treated with 25 uM VU0409106 by LC-MS/MS analysis. Type of series: ADME, tissue-based, Canis lupus familiaris, Liver. Summed up: as §6
Series [39] in a line: Drug level in Sprague-Dawley rat hepatic S9 fraction treated with 25 uM VU0409106 by LC-MS/MS analysis in presence of 100 uM hydralazine aldehyde oxidase inhibitor. Type of series: ADME, tissue-based, Liver. Summed up: as §6
A short description of series [40]: Drug level in human hepatic S9 fraction treated with 25 uM VU0409106 by LC-MS/MS analysis in presence of 100 uM raloxifene aldehyde oxidase inhibitor. Type of series: ADME, tissue-based, Liver. Summed up: as §6
Series [41] can be described thus: Drug level in human hepatic S9 fraction treated with 25 uM VU0409106 by LC-UV-MS analysis. Type of series: ADME, tissue-based, Liver. Summed up: as §6
The nature of series [42]: Drug level in cynomolgus monkey hepatic S9 fraction treated with 25 uM VU0409106 by LC-UV-MS analysis. Type of series: ADME, tissue-based, Macaca fascicularis, Liver. Summed up: as §6

pIC50: −log10 of the molar value.

For the compound `Cc1csc(NC(=O)c2cc(F)cc(Oc3cncnc3)c2)n1`, the CLint at 1 µM in series [1] came to 54 mL/min/kg; in series [5], 194 mL/min/kg; in [9] it was 15 mL/min/kg; in [13] it was 37 mL/min/kg; in series [14], 16 mL/min/kg; in series [15] it was 25 mL/min/kg. Also, the CLint at 1 µM was 34 mL/min/kg in series [19], 96 mL/min/kg in series [22], 6.9 mL/min/kg in series [28] and 3.7 mL/min/kg in [30]. The Drug metabolism result in series [2], in series [3], in [4], in series [6], in series [10] and in series [11] was “metabolite_detected” in each case. The Drug metabolism entry in series [12] is reported as “metabolite_not_detected”; in series [20] it was “metabolite_detected”; in series [21], “metabolite_detected”; in [24], “metabolite_not_detected”; in series [26] it was “metabolite_not_detected”; in series [27] it was “metabolite_detected”. Also, the Drug metabolism result is recorded as “metabolite_not_detected” in series [29] and “metabolite_detected” in [31]. The compound also showed a Retention_time in series [7] of 14.5 min. The clearance came out at 24 mL/min/kg in series [8] and 43 mL/min/kg in [17]. Further, the pIC50 in series [16], in [18] and in series [25] was not above 5.00 throughout. Moreover, the half-life in series [23] is less than 15 min. Further, the Vd in series [32] was found to be 0.81 L/kg.

Regarding `Cc1csc(NC(=O)c2cc(F)cc(Oc3cnc[nH]c3=O)c2)n1`, the Drug metabolism entry was “metabolite_not_detected” in series [33]; “metabolite_detected” in series [34]; “metabolite_detected” in series [35]; “metabolite_detected” in series [36]; “metabolite_detected” in series [37]; “metabolite_not_detected” in series [38]. Further, the Drug metabolism result in [39] was “metabolite_not_detected”; in series [40], “metabolite_not_detected”; in series [41] it was “metabolite_detected”; in series [42], “metabolite_detected”. For the same compound, the Retention_time in series [7] came out at 12.55 min.
